This is one part of a sample in which hits are shown more often than they occur.
Insulin prom act – TRM-6 insulin promoter activation; TRM-6 cells, insulin promoter eGFP reporter, imaging; plate-scaled: unstimulated 0, stimulated control 100; activation, % at 2 µM; actives 0.81% (n = 130,000);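 active = activation at 2 µM above a set limit, confirmed on inspection of the cell images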;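 also: share of cells whose green reporter signal exceeds an intensity cutoff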
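Test system: human fetal islet-derived TRM-6 cells with tamoxifen-inducible insulin promoter–eGFP reporter. Compound dosing: 2 µM final, single concentration. Incubation: tamoxifen pre-incubation 15 h overnight, then compound exposure 48 h at 37 °C. Signal: fixed-cell fluorescence microscopy, eGFP plus Hoechst.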
The depositor's hits bear a star.

SMILES	Insulin prom act
COc1ccc2oc(C(F)(F)C(F)F)cc(=O)c2c1	5
Cc1cc(C(=O)NCCCn2ccnc2)sc1-c1ccccc1	531*
CC1CCN(c2ccccc2NC(=S)NC(=O)c2ccco2)CC1	230*
O=C(N/N=C\c1ccc(-c2ccc([N+](=O)[O-])cc2)o1)c1ccc2c(c1)OCO2	-3
Cc1ncc([N+](=O)[O-])n1CCOC(=O)NC(NCc1ccccc1)C(Cl)(Cl)Cl (centres undefined)	133*
O=C1CCCC2=C1C(c1cccc(O)c1)c1c(ccc3ncccc13)N2 (centres undefined)	7
CCN1C/C(=C/c2cccc([N+](=O)[O-])c2)C(=O)/C(=C/c2cccc([N+](=O)[O-])c2)C1	-100
O=C(NCc1ccco1)c1ccc(-c2ccccc2Cl)o1	-7
O=C(CNS(=O)(=O)c1ccc(Br)cc1)N1CCN(c2ccc(F)cc2)CC1	354
C[C@H](NS(=O)(=O)c1ccccc1)C(=O)OCC(=O)NC(=O)Nc1ccc2c(c1)OCCO2	8
COC(=O)/C=C/c1ccsc1NC(C)=O	-8
O=C(/C=C/c1cccc([N+](=O)[O-])c1)Nc1cccc(NC(=O)c2cccs2)c1	-5
CN(C)CCCNC(=O)C(=O)NCC1CCCO1 (centres undefined)	294*
COc1ccc(CNC(=O)CSc2ncnc3ccccc23)cc1OC	-9
CC1(C)Cc2c(ccc3ccccc23)C(NNC(=O)c2cccnc2)=N1	8
Cc1ccc(Nc2nc(NCC3CCCO3)nc(N)c2[N+](=O)[O-])cc1C (centres undefined)	5
COc1cc2c(cc1OC)C(CC#N)=NC(C)(C)C2	6
Cc1ccc([N+](=O)[O-])cc1N/C=C1\CCc2ccccc2C1=O	4
CN(C)S(=O)(=O)Nc1ccccc1C(N)=O	36
CC1CCN(C(=O)Cn2c(SCC(=O)Nc3nccs3)nc3ccccc32)CC1	154*
CCCCNC(=O)C1CC(c2c(Cl)cccc2Cl)=NO1 (centres undefined)	9
CC1CCCN(CCCOc2ccc([N+](=O)[O-])cc2)C1 (centres undefined)	8
CCN1CC=C2C(C#N)=C(N)C(C#N)(C#N)[C@H](c3cccc(OC)c3OC)[C@H]2C1	614*
C=CCOC(=O)C1=C(C)Nc2nnnn2C1c1ccc(OC)cc1OC (centres undefined)	3
Cc1nnc(NC(=O)CSc2nnc(Cc3ccccc3)n2-c2ccccc2)s1	660*
SMILES	Insulin prom act
Cc1c(NC(=O)COC(=O)COc2ccc(Nc3ccccc3)cc2)c(=O)n(-c2ccccc2)n1C	133
CCNC(=O)NC(=O)C(C)OC(=O)C1CCN(S(=O)(=O)c2ccc(C)c(C)c2)CC1 (centres undefined)	108
CNC(=O)CSc1nnnn1-c1cc(C)ccc1C	0
CC1CC(OCC(O)CN2CCN(Cc3ccccc3)CC2)CC(C)(C)C1 (centres undefined)	100
COc1ccccc1NS(=O)(=O)c1cc([N+](=O)[O-])ccc1N/N=C/c1c[nH]c2ccccc12	264*
OCc1nc2ccccc2n1CCCOc1ccccc1	-4
CN(C)c1ccc(/C=C/c2ccncc2)cc1	87*
CCSc1ncnc2c1sc1nc3c(cc12)COC(C)(C)C3	7
COC(=O)c1c(NC(=O)CSc2nnnn2-c2ccccc2)sc2c1CCCC2	3
Cc1ccccc1C1CC(=O)NC2=C1C(=O)CCC2 (centres undefined)	-9
Nc1nonc1C(=O)NCCNS(=O)(=O)c1ccc(F)cc1	8
CS(=O)(=O)N(CC(=O)NCCSc1ccccn1)c1cccc2ccccc12	-3
O=[N+]([O-])c1ccc(N/N=C/c2c[nH]c3ccccc23)cc1	223*
Cn1ccnc1SCC(=O)Nc1cccc(S(=O)(=O)N2CCCCCC2)c1	9
CCn1c(O)c(/C=N/N=C/c2ccccc2)c2ccc(C3=NNC(=O)CC3)cc21	-69
Fc1cccc(-n2ncc(-c3nnnn3-c3ccccc3)c2C(F)(F)F)c1	529*
CCOC(=O)c1sc2nc(SCC(=O)N(CC)CC)n(CCCN3CCCC3=O)c(=O)c2c1C	114
CC(=O)c1c(C)[nH]c(C(=O)CSc2nnc(C)s2)c1C	0
C=CCn1cc(C(=O)OC)c(=O)c2cc(S(=O)(=O)N3CCC(C)CC3)ccc21	0
CCOc1ccc(N2C(=O)CC(SCC(=O)O)C2=O)cc1 (centres undefined)	7
CCOCCCNC(=O)CN1C(=O)/C(=C/c2ccccc2)Sc2ccccc21	313*
O=C1C2C3C=CC(C3)C2C(=O)N1c1ccc(N2CCN(c3ccccn3)CC2)c([N+](=O)[O-])c1 (centres undefined)	-85
Cc1sc2ncnc(SCC(=O)N(C)C3CCS(=O)(=O)C3)c2c1C (centres undefined)	0
c1ccc(-c2ccc(-c3cnc4n3CCCCC4)cc2)cc1	-6
Nc1cc(C(=O)O)c(Oc2ccc(Cl)cc2Cl)cc1C(=O)O	-67
SMILES	Insulin prom act
CCN(CC)C(=O)C(C(=O)c1cccc([N+](=O)[O-])c1)n1cc(Cl)ccc1=O (centres undefined)	0
CN(C)CCCN(C(=O)c1ccco1)c1nc2ccc(Cl)cc2s1	0
COc1cc(/C=C(\NC(C)=O)C(=O)Nc2cccc(O)c2)ccc1OC(C)=O	0
O=C(Nc1c2c(nc3ccccc13)CCCC2)c1ccccc1F	-64
O=C(Nc1ccc(Oc2cccnc2)cc1)c1cccc([N+](=O)[O-])c1	6
O=c1c2ccccc2nc2ccc(NCc3cccs3)nn12	-7
Cc1ccc(S(=O)(=O)Nc2ccc(N3CCOCC3)cc2)cc1	81*
Cc1ccsc1-c1nc(CN(C)C(C2CC2)C2CC2)c(C)o1	7
CCC(C)(C)NC(=O)C(c1cccnc1)N(C(=O)c1csnn1)c1ccc(C)cc1 (centres undefined)	5
O=C(N/N=C/C1=C(N2CCOCC2)C(=C\c2ccccc2)/CC1)Nc1ccccc1	6
COc1cccc(NC(=O)C2C3C=CC(O3)C2C(=O)NCc2cccnc2)c1 (centres undefined)	9
Cc1cc(C)c(C)c(Oc2ncnc(N)c2[N+](=O)[O-])c1	-3
O=C(CNC(=O)c1ccc(S(=O)(=O)N2CCCCC2)cc1)N/N=C/c1ccco1	114
CCOc1nc(-c2ccc(Cl)cc2)nc2ccccc12	0
COc1ccc(OC)c(NC(=O)CNC(=O)Cn2c(C)cc3ccccc3c2=O)c1	-10
O=C(Nc1c(C(=O)NCc2ccco2)cnn1-c1ccccc1)c1cccc(F)c1	287*
CCOC(=O)CNC(=O)C(Cc1ccccc1)NS(=O)(=O)c1cccs1 (centres undefined)	106
C=CCNC(=O)c1ccccc1NC(=O)C1COc2ccccc2O1 (centres undefined)	471*
Cc1ccnc(NC(=S)NC(=O)c2cccs2)c1	7
CC(C)C(=O)NC(NC(=O)C(C)C)c1ccc([N+](=O)[O-])cc1	0
CCOC(=O)c1cc(C)n(CCc2ccccc2)c1C	-3
O=C(NC(=S)Nc1nc2ccccc2s1)c1cccs1	-7
O=C(NCc1ccccn1)C(=O)NN=C1CCCCCCC1	8
CC1(C)CC(=O)C2=C(C1)N(c1ccccc1)C(=O)C2(O)C(F)(F)F (centres undefined)	-4
COc1cc(C2C(C(=O)c3ccc(C)o3)=C(O)C(=O)N2c2cc(C)on2)cc(Br)c1O (centres undefined)	5
Cc1ccccc1N1C(=O)CN(Cc2sccc2C)C1=S	84*
COc1cc(OC)cc(C(=O)N[C@H](C(=O)OCC(=O)Nc2ccc(C)cc2C)C(C)C)c1	8
C=CCNc1sc(C(=O)c2ccccc2)c(N)c1-c1nc2ccccc2s1	2
CCCCCC/C(=N\NS(C)(=O)=O)c1ccccc1	0

Compound activity: PubChem, Columbia University Molecular Screening Center
